Source: ChEMBL document CHEMBL3046679, “Design, synthesis, and biological activities of arylmethylamine substituted chlorotriazine and methylthiotriazine compounds” (J Agric Food Chem, 2011)
Active and inactive are the calls of the source. The rule behind the calls is not given here.

Tests used:
[1] = test system: Zymoseptoria tritici; experiment: Fungicidal activity against Zymoseptoria tritici assessed as inhibition of mycelia growth at 100 ppm; type: functional, organism-based
[2] = test system: Echinochloa crus-galli; experiment: Herbicidal activity against Echinochloa crus-galli (barnyard grass) at 1.5 kg/ha preemergence treatment measured after 10 days by glasshouse test; type: functional; conditions: pre-emergence, 240 h
Method in brief: (§1)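 Glasshouse pre/postemergence test, each treatment in triplicate. Above-ground fresh weight measured 10 days after treatment. Result expressed as percent inhibition versus control, from 0 (no control) to 100 (complete control); glyphosate used as positive control.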

[3] = test system: Echinochloa crus-galli; experiment: Herbicidal activity against Echinochloa crus-galli (barnyard grass) at 1.5 kg/ha postemergence treatment measured after 10 days by glasshouse test; type: functional; conditions: post-emergence, 240 h; method in brief: as §1
[4] = test system: Alternaria solani; experiment: Fungicidal activity against Alternaria solani assessed as inhibition of mycelia growth at 2 ppm; type: functional, organism-based
Method in brief: (§2)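 Mycelial growth test in 96-well plates: compound incorporated into artificial growth medium at 2 ppm, two replicates per rate. Each well scored 99 for complete, 55 for partial or 0 for no inhibition. Values are the mean across replicates; azoxystrobin and prochloraz used as positive controls.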

[5] = test system: Puccinia triticina; experiment: Fungicidal activity against Puccinia triticina assessed as inhibition of disease development in compound treated leaf pieces at 200 ppm relative to untreated control (wheat-preventative); type: functional
Method in brief: (§3)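 Preventative leaf-piece test on host tissue (tomato, vine, wheat or barley). Formulated compound applied at 200, 60 and 20 ppm before spore inoculation. Disease scored 3–9 days after inoculation, depending on the pathogen, as percent inhibition of disease development versus untreated controls. Values are the mean across replicates.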

[6] = test system: Blumeria graminis f. sp. tritici; experiment: Fungicidal activity against Blumeria graminis f. sp. tritici assessed as inhibition of disease development in compound treated leaf pieces at 200 ppm relative to untreated control (wheat-preventative); type: functional
[7] = test system: Stellaria media; experiment: Herbicidal activity against Stellaria media assessed as growth inhibition at 1 kg/ha preemergence treatment by glasshouse test; type: functional; conditions: pre-emergence, read-out: GI
Method in brief: (§4)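 Glasshouse screen with pre- or postemergence application at 1.0 kg/ha. Result given as percent inhibition of plant growth; norflurazon and glyphosate used as controls.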

[8] = test system: Phytophthora infestans; experiment: Fungicidal activity against Phytophthora infestans assessed as inhibition of disease development in compound treated leaf pieces at 20 ppm relative to untreated control (tomato-preventative); type: functional; method in brief: as §3
[9] = test system: Alternaria solani; experiment: Fungicidal activity against Alternaria solani assessed as inhibition of disease development in compound treated leaf pieces at 60 ppm relative to untreated control (tomato-preventative); type: functional; method in brief: as §3
[10] = test system: Phytophthora infestans; experiment: Fungicidal activity against Phytophthora infestans assessed as inhibition of disease development in compound treated leaf pieces at 200 ppm relative to untreated control (tomato-preventative); type: functional; method in brief: as §3
[11] = test system: Parastagonospora nodorum; experiment: Fungicidal activity against Phaeosphaeria nodorum assessed as inhibition of disease development in compound treated leaf pieces at 20 ppm relative to untreated control (wheat preventative); type: functional; method in brief: as §3
[12] = test system: Amaranthus retroflexus; experiment: Herbicidal activity against Amaranthus retroflexus assessed as growth inhibition at 1 kg/ha postemergence treatment by glasshouse test; type: functional; conditions: post-emergence, read-out: GI; method in brief: as §4
[13] = test system: Phytophthora infestans; experiment: Fungicidal activity against Phytophthora infestans assessed as inhibition of mycelia growth at 200 ppm; type: functional, organism-based
[14] = test system: Plasmopara viticola; experiment: Fungicidal activity against Plasmopara viticola assessed as inhibition of disease development in compound treated leaf pieces at 200 ppm relative to untreated control (grapevine-preventative); type: functional; method in brief: as §3
[15] = test system: Blumeria graminis f. sp. tritici; experiment: Fungicidal activity against Blumeria graminis f. sp. tritici assessed as inhibition of disease development in compound treated leaf pieces at 60 ppm relative to untreated control (wheat-preventative); type: functional
[16] = test system: Puccinia triticina; experiment: Fungicidal activity against Puccinia triticina assessed as inhibition of disease development in compound treated leaf pieces at 200 ppm relative to untreated control (wheat-curative); type: functional
Method in brief: (§5)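 Curative wheat leaf-piece test against Puccinia triticina. Leaf pieces inoculated with spores first, then treated with formulated compound at 200, 60 or 20 ppm. Disease scored 3–9 days after inoculation as percent inhibition versus untreated controls. Values are the mean across replicates.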

[17] = test system: Brassica napus; experiment: Herbicidal activity against Brassica napus (oilseed rape) at 1.5 kg/ha postemergence treatment measured after 10 days by glasshouse test; type: functional; conditions: post-emergence, 240 h; method in brief: as §1
[18] = test system: Parastagonospora nodorum; experiment: Fungicidal activity against Phaeosphaeria nodorum assessed as inhibition of disease development in compound treated leaf pieces at 200 ppm relative to untreated control (wheat preventative); type: functional
Method in brief: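 Wheat leaf pieces treated with formulated compound (200, 60 and 20 ppm) before inoculation with pathogen spores. Disease development assessed 3–9 days after inoculation, depending on the assay. Scored as percent inhibition relative to untreated controls; value is the mean across replicates.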

[19] = test system: Lolium perenne; experiment: Herbicidal activity against Lolium perenne (perennial ryegrass) assessed as growth inhibition at 1 kg/ha postemergence treatment by glasshouse test; type: functional; conditions: post-emergence, read-out: GI; method in brief: as §4
[20] = test system: Aphididae; experiment: Insecticidal activity against Aphididae (aphids) assessed as mortality at 1000 ppm by leaf-disk assay; type: functional, organism-based
Method in brief: (§6)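 Leaf-disk assay at 1000 ppm, three replicates. Plates kept 5–9 days in controlled-environment cabinets. Mortality judged against untreated wells: 99 for significant mortality, 0 otherwise. Values are the mean of three; thiamethoxam and indoxacarb used as positive controls.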

[21] = test system: Alternaria solani; experiment: Fungicidal activity against Alternaria solani assessed as inhibition of disease development in compound treated leaf pieces at 200 ppm relative to untreated control (tomato-preventative); type: functional; method in brief: as §3
[22] = test system: Botrytis cinerea; experiment: Fungicidal activity against Botryotinia fuckeliana assessed as inhibition of mycelia growth at 2 ppm; type: functional, organism-based; method in brief: as §2
[23] = test system: Puccinia triticina; experiment: Fungicidal activity against Puccinia triticina assessed as inhibition of disease development in compound treated leaf pieces at 20 ppm relative to untreated control (wheat-curative); type: functional; method in brief: as §5
[24] = test system: Amaranthus retroflexus; experiment: Herbicidal activity against Amaranthus retroflexus assessed as growth inhibition at 1 kg/ha preemergence treatment by glasshouse test; type: functional; conditions: pre-emergence, read-out: GI; method in brief: as §4
[25] = test system: Digitaria sanguinalis; experiment: Herbicidal activity against Digitaria sanguinalis (hairy crabgrass) assessed as growth inhibition at 1 kg/ha preemergence treatment by glasshouse test; type: functional; conditions: pre-emergence, read-out: GI; method in brief: as §4
[26] = test system: Pythium dissimile; experiment: Fungicidal activity against Pythium dissimile assessed as inhibition of mycelia growth at 2 ppm; type: functional, organism-based; method in brief: as §2
[27] = test system: Puccinia triticina; experiment: Fungicidal activity against Puccinia triticina assessed as inhibition of disease development in compound treated leaf pieces at 60 ppm relative to untreated control (wheat-preventative); type: functional; method in brief: as §3
[28] = test system: Parastagonospora nodorum; experiment: Fungicidal activity against Phaeosphaeria nodorum assessed as inhibition of disease development in compound treated leaf pieces at 60 ppm relative to untreated control (wheat preventative); type: functional; method in brief: as §3
[29] = test system: Plasmopara viticola; experiment: Fungicidal activity against Plasmopara viticola assessed as inhibition of disease development in compound treated leaf pieces at 60 ppm relative to untreated control (grapevine-preventative); type: functional; method in brief: as §3
[30] = test system: Heliothis virescens; experiment: Insecticidal activity against Lepidoptera Heliothis virescens (tobacco budworm) assessed as mortality at 1000 ppm by leaf-disk assay; type: functional, organism-based; method in brief: as §6
[31] = test system: Poa annua; experiment: Herbicidal activity against Poa annua assessed as growth inhibition at 32 ppm by 96-well plate test; type: functional; conditions: read-out: GI
Method in brief: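 96-well plate herbicide screen: Arabidopsis thaliana at 10 ppm and Poa annua at 32 ppm, two replicates. Plates incubated seven days in a controlled-environment cabinet. Each replicate scored 0 (no visible effect) or 99 (herbicidal effect); values are the mean of the two. Atrazine used as reference.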

[32] = test system: Digitaria sanguinalis; experiment: Herbicidal activity against Digitaria sanguinalis (hairy crabgrass) assessed as growth inhibition at 1 kg/ha postemergence treatment by glasshouse test; type: functional; conditions: post-emergence, read-out: GI; method in brief: as §4
[33] = test system: Plasmopara viticola; experiment: Fungicidal activity against Plasmopara viticola assessed as inhibition of disease development in compound treated leaf pieces at 20 ppm relative to untreated control (grapevine-preventative); type: functional; method in brief: as §3
[34] = test system: Brassica napus; experiment: Herbicidal activity against Brassica napus (oilseed rape) at 1.5 kg/ha preemergence treatment measured after 10 days by glasshouse test; type: functional; conditions: pre-emergence, 240 h; method in brief: as §1

Question: For `CC(C)Nc1nc(Cl)nc(NCc2ccc(F)cc2)n1`, which inhibition [1] is on record?
Answer: Active

Question: And the inhibition at 1500 g/ha [2]?
Answer: 2.1%

Question: And the inhibition at 1500 g/ha [3]?
Answer: 75.7%

Question: What about the inhibition [4] of the same compound?
Answer: inactive

Question: What about the inhibition at 200 ppm [5] of the same compound?
Answer: 100%

Question: And the inhibition at 200 ppm [6]?
Answer: 70%

Question: What about the inhibition of growth at 1000 g/ha [7] of the same compound?
Answer: 90%

Question: What about the inhibition at 20 ppm [8] of the same compound?
Answer: 0%

Question: What about the inhibition at 60 ppm [9] of the same compound?
Answer: 0%

Question: What about the inhibition at 200 ppm [10] of the same compound?
Answer: 0%

Question: And the inhibition at 20 ppm [11]?
Answer: 0%

Question: What about the inhibition of growth at 1000 g/ha [12] of the same compound?
Answer: 100%

Question: And the inhibition [13]?
Answer: inactive

Question: And the inhibition at 200 ppm [14]?
Answer: 50%

Question: And the inhibition at 60 ppm [15]?
Answer: 20%

Question: What about the inhibition at 200 ppm [16] of the same compound?
Answer: 100%

Question: What about the inhibition at 1500 g/ha [17] of the same compound?
Answer: 100%

Question: What about the inhibition at 200 ppm [18] of the same compound?
Answer: 70%

Question: What about the inhibition of growth at 1000 g/ha [19] of the same compound?
Answer: 50%

Question: And the mortality [20]?
Answer: inactive

Question: And the inhibition at 200 ppm [21]?
Answer: 0%

Question: What about the inhibition [22] of the same compound?
Answer: Active

Question: And the inhibition at 20 ppm [23]?
Answer: 20%

Question: What about the inhibition of growth at 1000 g/ha [24] of the same compound?
Answer: 100%

Question: And the inhibition of growth at 1000 g/ha [25]?
Answer: 70%

Question: And the inhibition [26]?
Answer: inactive

Question: And the inhibition at 60 ppm [27]?
Answer: 20%

Question: What about the inhibition at 60 ppm [28] of the same compound?
Answer: 20%

Question: And the inhibition at 60 ppm [29]?
Answer: 20%

Question: And the mortality [30]?
Answer: inactive

Question: And the inhibition of growth at 32 ppm [31]?
Answer: 0%

Question: And the inhibition of growth at 1000 g/ha [32]?
Answer: 0%

Question: What about the inhibition at 20 ppm [33] of the same compound?
Answer: 0%

Question: And the inhibition at 1500 g/ha [34]?
Answer: 100%
